# Sampled rows, rich in hits. Any-hit rate of the full collection: about 10%.
# WT yeast gro inh = growth inhibition of WT yeast, mitochondrial fusion screen. mitochondrial fusion phenotypic screen, WT strain. inhibition, % at 10 µM. hit rate 2.1% among 190,000. AID 1362; in the data active means inhibition above about 58%; tested in S. cerevisiae
# L major viab = Leishmania major promastigote growth inhibition; Leishmania major promastigotes, resazurin fluorescence viability; hit rate 9% among 200,000; inhibition, % at 10 µM; in the data active means inhibition above about 50%;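 further: promastigotes grown with compound for 44 hours at 28 °C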
# PMI act = phosphomannose isomerase (human) activation | P34949 | purified human PMI, coupled resazurin fluorescence, 20 min; stronger effect = higher value; 1 = vehicle control, 0 substrate-free wells | activation factor at 20 µM | hit rate 0.005% among 190,000;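 active means activation factor of 2 or more at 20 µM, relative to plate controls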
# Target sequence (P34949 whole entry, looked up): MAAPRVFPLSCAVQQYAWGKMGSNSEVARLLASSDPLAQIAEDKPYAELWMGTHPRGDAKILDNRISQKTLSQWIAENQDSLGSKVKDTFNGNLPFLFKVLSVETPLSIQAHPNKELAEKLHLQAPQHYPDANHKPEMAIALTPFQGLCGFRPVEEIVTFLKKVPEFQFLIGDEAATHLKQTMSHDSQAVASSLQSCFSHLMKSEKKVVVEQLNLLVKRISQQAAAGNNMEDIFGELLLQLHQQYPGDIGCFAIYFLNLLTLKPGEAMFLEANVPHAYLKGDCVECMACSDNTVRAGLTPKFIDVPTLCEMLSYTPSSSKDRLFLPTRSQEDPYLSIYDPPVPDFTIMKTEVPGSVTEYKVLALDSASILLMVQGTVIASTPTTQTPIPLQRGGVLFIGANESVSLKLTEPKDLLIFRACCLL
# Diaphorase act = diaphorase activation or chemical reduction counter-screen; Diaphorase/resazurin coupled assay, resorufin fluorescence, 16 min; stronger effect = higher value; 1 = vehicle wells, 0 = NADH-free wells; activation factor at 20 µM; hit rate 0.005% among 190,000;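 active means diaphorase activity raised at least twofold by the compound at 20 µM; inactive means activation factor below 2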
#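 Material: Purified diaphorase enzyme from Clostridium kluyveri | Buffer or medium: 50 mM HEPES pH 7.4 with 4.542 mM MgCl2, 0.005% Tween 20 | Times: 16 min enzyme reaction, ambient temperature | Signal: Red resorufin fluorescence at 544/590 nm excitation/emission | Measure: Increased resorufin signal from activators or reducing compounds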
# PMI act hi M6P = activators of human phosphomannose isomerase at near-saturating mannose 6-phosphate | P34949 | coupled PMI enzyme assay, resazurin fluorescence, 20 min; stronger effect = higher value; 1 = untreated enzyme, 0 = substrate-free blank | activation factor at 20 µM | hit rate 0.34% among 190,000 | AID 1216;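 active means activation factor of 2 or more at 20 µM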
#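 Material: human phosphomannose isomerase with PGI, G6PDH, diaphorase coupling enzymes. Quantity: 15 ng/mL PMI. Medium: HEPES pH 7.4 buffer with MgCl2 and Tween-20. Reagent: Near-saturating mannose-6-phosphate, 1.0 mM. Compound: 20 µM single dose. Times: enzyme reaction with compound 20 min at room temperature. Detection: resorufin fluorescence at Ex 544/Em 590 nm.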
# * hit, by the source's call; . = no result shown.
SMILES,WT yeast gro inh,L major viab,PMI act,Diaphorase act,PMI act hi M6P
S=C(NCCN1CCOCC1)Nc1ccc(Cl)c(Cl)c1,7,55*,1,1,1.1
O=C(O)CCSc1nc(C(F)(F)F)cc(=O)n1-c1ccccc1,-2,-8,0.9,0.7,0.9
O=C(COC(=O)COc1ccccc1)NC1CCCc2ccccc21 (stereo not drawn),15,-1,0.8,0.9,0.9
CC1(C)CC(c2nc(-c3ccc(Br)cc3)cs2)CCS1 (stereo not drawn),49,-2,1,0.9,1
Cc1ccc(S(=O)(=O)N=Nc2c(O)[nH]c3ccccc23)cc1,-20,-5,2.2*,1.2,2.4*
COc1ccc(-c2onc(C)c2-c2cscn2)c(O)c1,-1,-7,1,0.9,0.9
Cc1ccc(-c2cn(-c3ccc(SC(F)F)cc3)c3[n+]2CCC3)cc1,-3,99*,1,1.1,1.1
Oc1ccc(/C=N/Nc2nccnc2Cl)c(O)c1,1,100*,0.8,0.7,0.8
CNC(=S)N/N=C/c1cccc(OCc2ccccc2F)c1,67*,39,0.9,0.8,0.9
CCc1cccc(CC)c1-n1c(SCn2nnc3ccccc3c2=O)nnc1-c1cccnc1,5,67*,1,0.8,1
CCCCC(c1nnnn1Cc1ccco1)N1CCN(c2nc3ccccc3s2)CC1 (stereo not drawn),13,97*,0.9,0.8,1
CCOC(=O)c1c(CCl)nc2ccccc2c1C,-9,11,1.1,0.9,1.1
O=C(NCc1cccnc1)Nc1ccc2c(c1)OCO2,5,10,1,1.1,1
CCCCCc1ccc(OCCCC[n+]2cccc(C)c2)c(CCCCC)c1,85,101*,0.9,1.6,1
COc1nc(N/N=C/c2ccccc2F)nc(N2CCCCC2)n1,11,2,0.9,0.9,0.9
CCCNC(=O)N1CCC(C(=O)c2cccc(F)c2)CC1,5,-8,1,0.8,1
COC(=O)c1ccc(C(C(=O)NC2CCCCC2)N(Cc2ccccc2)C(=O)Cc2cccs2)cc1 (stereo not drawn),-12,99*,0.9,0.9,0.9
CS(=O)(=O)N1CCN(c2ccc([N+](=O)[O-])c(NCc3cccnc3)c2)CC1,12,19,1,1.1,0.9
COc1cc(N=C2C(=O)N3c4c(cccc42)C(C)=CC3(C)C)cc(OC)c1,1,61*,0.7,0.8,0.5
Cc1cc(C)n(CC(=O)N2c3ccccc3Sc3ccccc32)n1,9,61*,0.9,0.9,1
COc1ccc(NS(=O)(=O)c2cc(NC(=O)c3ccc(C)o3)ccc2N2CCCCC2)cc1,5,99*,0.8,0.8,0.9
c1nc(N2CCN(Cc3ccc4c(c3)OCO4)CC2)c2[nH]cnc2n1,-11,-1,1,1,1
CCN(CC)S(=O)(=O)c1cc(NC(=O)[C@@H](NC(N)=O)C(C)C)ccc1C,7,1,1,0.9,0.8
COC(=O)[C@@]1(Cc2ccc(F)cc2)[C@H]2c3cc(C(=O)N4CCCC4)n(CCc4ccc(O)c(O)c4)c3C[C@H]2CN1C(=O)c1ccccc1,-3,100*,0.5,0.5,0.8
COc1ccc(C2=C/C(=C\c3cccc(OC(C)=O)c3)C(=O)O2)cc1,20,51*,1.4,1,1.5
SMILES,WT yeast gro inh,L major viab,PMI act,Diaphorase act,PMI act hi M6P
O=C(NCCN1CCOCC1)c1cnn2c(-c3ccccc3)cc(-c3ccccc3)nc12,-14,99*,1.1,0.8,1.1
O=C(c1cc(-c2ccncc2)nc2ccc(Br)cc12)N1CCN(Cc2ccc3c(c2)OCO3)CC1,18,45,1,0.7,1
O=C1NCCCC2c3cc(O)c4ccccc4c3OC12N1CCCCC1 (stereo not drawn),5,100*,0.8,0.5,0.5
COc1ccc(-c2csc(-c3[nH]cnc3N)n2)cc1,-10,96*,1.5,0.9,1.5
CC(=O)N1CCC(N(C(=O)Nc2ccc(C)c(C)c2)C2CCCC2)CC1,3,-5,0.9,0.9,1
CC1=C(C(=O)N2CCN(c3cc(C)ccc3C)CC2)C2(CCC(C)CC2)OC1=O (stereo not drawn),41,-2,1.1,1,1.1
COc1ccc(CCNC(=O)Cn2nnc(-c3ccc(N4CCOCC4)cc3)n2)cc1OC,4,-1,1,0.8,1
CCOCCCNC(=S)N1C2CCC1CC(NC(=O)NC13CC4CC(CC(C4)C1)C3)C2 (stereo not drawn),1,-6,1,1,1
O=C(NCc1cccnc1)c1nn2cccnc2c1Cl,-1,7,0.8,0.8,0.8
O=C(NCc1nc2ccccc2[nH]1)C1=C[C@@H](C2CCCCC2)C[C@@H](OCc2ccc(CO)cc2)O1,-65,74*,0.9,0.9,1
CC(Cc1cccs1)NC(=O)Nc1ccc(Cl)c(Cl)c1 (stereo not drawn),81,61*,0.9,0.9,0.9
CCC(C)n1c(SCC(=O)Nc2cc(C(C)(C)C)nn2-c2ccccc2)nc2ccccc2c1=O (stereo not drawn),49,42,1,0.9,0.9
CC(=O)Nc1nc(C2CC2)cc(-c2ccccc2)c1C#N,3,11,1,1,1
COc1ccc(N2CCN(c3nc(NC(C)(C)C)nc(N4CCCCC4)n3)CC2)cc1,39,97*,0.8,0.9,0.9
CCCCC1(Cc2cccc([N+](=O)[O-])c2)C(=O)N(c2ccccc2)N(c2ccccc2)C1=O,9,58*,0.9,0.8,0.9
COCCn1c(SCc2ccc(OC)c(F)c2)nc2ccccc2c1=O,56,100*,1,0.9,1
CCOc1ccccc1-c1nc(C(N)=O)c2[nH]c(=O)n(-c3cccc(C)c3)c2n1,33,64*,0.8,0.7,0.9
CCOc1cc(/C=N/NC(=O)CCc2n[nH]c(=O)[nH]c2=O)ccc1O,-10,-5,1,0.9,1
CCOC(=O)c1cc(-c2ccncc2)nc2c1c(C)nn2-c1ccccn1,44,100*,.,.,.
Cc1cccc(NC(=S)NCCC(c2ccccc2)c2ccccc2)c1,69*,97*,1,0.8,0.9
CC(C)(C)C(=O)Nc1ccc(C(=O)NNC(=O)Cc2ccccc2)cc1,0,-4,1,1,1
Cc1ccc(S(=O)(=O)N2CCN(C3CCC(c4ccccc4)CC3)CC2)cc1 (stereo not drawn),29,96*,0.8,0.8,0.8
O=C(COC(=O)CNS(=O)(=O)c1ccc(F)c(F)c1F)Nc1ccc(OC(F)F)cc1,-17,82*,0.9,0.8,0.9
COc1ccc(C(=O)OCC(=O)NC(=O)NC2CCCC2)c(OC)c1,-7,2,1,0.9,1.1
O=C(CN1CCCCCCC1)N/N=C/c1ccc(F)c(F)c1,10,97*,1.1,1,0.9
SMILES,WT yeast gro inh,L major viab,PMI act,Diaphorase act,PMI act hi M6P
COc1ccc(S(=O)(=O)N(CCCN2CCOCC2)Cc2cccc3ccccc23)cc1,26,99*,1,0.9,1
CCN(CC)CCOc1ccc(Br)cc1,9,0,1.1,1,1.1
Cn1c(=O)n(C)c2cc([N+](=O)[O-])c(N3CCN(S(C)(=O)=O)CC3)cc21,-11,39,1.1,1.1,1
CC(C)c1cc(C(=O)OCC(=O)NC(=O)NCc2ccco2)c(O)c(C(C)C)c1,25,37,0.8,1,0.8
CC(O)CNc1nc2ccccc2n1-c1ncnc2sc3c(c12)CCC3 (stereo not drawn),15,74*,0.9,0.8,0.9
CCS(=O)(=O)N1Cc2ccccc2CC1C(=O)Nc1nc2c(C)cccc2s1 (stereo not drawn),39,55*,1.2,0.9,1.1
Cc1ccccc1NS(=O)(=O)c1cc(C(=O)N2CCCC2)ccc1C,-8,-1,0.9,0.8,0.9

# Assay outcomes as filed in PubChem BioAssay.
